Assay results as given in ChEMBL document CHEMBL1135864, “Novel amide-based inhibitors of inosine 5'-monophosphate dehydrogenase” (Bioorg Med Chem Lett, 2002).

Key:
[1] = tested on: CCRF-CEM; test: The human T-lymphoblast CEM cell (ATCC) proliferation inhibitory activity was determined; type: functional, cell-based
Procedure, shortened: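 CEM human T-lymphoblasts were grown in RPMI 1640 with 10% heat-inactivated FBS and penicillin/streptomycin, then seeded at 3000 cells/well with 0.5% DMSO. Compounds were tested in triplicate, top final concentration 10 uM, in 3-fold serial dilutions, for 72 h at 5% CO2. Viability was read by Alamar Blue (10% v/v, final 5 h), fluorescence ex/em 530/590 nm.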

[2] = molecular target: T1, Inosine-5'-monophosphate dehydrogenase 2 (Homo sapiens, UniProt P12268); test: Inhibitory activity of compound was evaluated against the Inosine-5'-monophosphate dehydrogenase 2
Procedure, shortened: (§1)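 Human type II IMPDH expressed in and purified from E. coli, used at 40 nM. Buffer was 0.1 M Tris, 0.1 M KCl, 3 mM EDTA pH 8.0 with 2 mM DTT and 400 µM IMP. Compounds were added from DMSO (final 2.5%), and the reaction was started with NAD (final 400 µM). After 2 h at 25 °C, NADH absorbance was read at 340 nm. IC50 was taken from a four-parameter logistic fit.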

[3] = tested on: CCRF-CEM; test: Inhibition of human T-lymphoblast CEM cell (ATCC) proliferation; At this concentration no inhibition was observed; type: functional, cell-based
[4] = molecular target: Inosine-5'-monophosphate dehydrogenase 1 (Homo sapiens, UniProt P20839); test: Inhibitory activity of compound was evaluated against the Inosine-5'-monophosphate dehydrogenase 1
Chain of Inosine-5'-monophosphate dehydrogenase 1 (P20839 whole entry): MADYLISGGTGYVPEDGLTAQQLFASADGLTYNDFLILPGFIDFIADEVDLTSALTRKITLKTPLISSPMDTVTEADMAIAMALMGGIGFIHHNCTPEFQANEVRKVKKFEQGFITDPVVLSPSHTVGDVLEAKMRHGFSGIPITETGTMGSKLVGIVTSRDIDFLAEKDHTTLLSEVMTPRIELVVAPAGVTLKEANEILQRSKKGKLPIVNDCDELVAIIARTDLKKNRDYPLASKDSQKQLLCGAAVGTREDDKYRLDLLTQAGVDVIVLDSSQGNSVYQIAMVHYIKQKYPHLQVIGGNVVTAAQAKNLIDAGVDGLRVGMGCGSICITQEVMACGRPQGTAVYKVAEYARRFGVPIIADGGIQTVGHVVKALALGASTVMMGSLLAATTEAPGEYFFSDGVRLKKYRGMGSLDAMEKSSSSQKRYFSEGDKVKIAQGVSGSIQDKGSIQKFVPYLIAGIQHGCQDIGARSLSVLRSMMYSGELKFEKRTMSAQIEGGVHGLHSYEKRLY

[5] = molecular target: T1, Inosine-5'-monophosphate dehydrogenase 2; test: Inhibitory activity of compound was evaluated against the inosine monophosphate dehydrogenase -II (IMPDH-II) enzyme; procedure, shortened: as §1

| IC50 [1] [nM] | IC50 [2] [nM] | IC50 [3] [nM] | IC50 [4] [nM] | IC50 [5] [nM] | Structure (SMILES) |
| --- | --- | --- | --- | --- | --- |
| 8800 | 110 |  |  |  | COc1cc(NC(=O)c2ccc(C)s2)ccc1-c1cnco1 |
|  | 200 | > 1000 |  |  | COc1cc(NC(=O)/C=C/c2cccc(F)c2)ccc1-c1cnco1 |
|  | 210 | > 1000 |  |  | COc1cc(NC(=O)/C=C/c2ccc(C)cc2)ccc1-c1cnco1 |
|  | 630 | > 1000 |  |  | COc1cc(NC(=O)c2ccc3[nH]ccc3c2)ccc1-c1cnco1 |
|  | 810 | > 1000 |  |  | COc1cc(NC(=O)c2cccs2)ccc1-c1cnco1 |
|  | 590 | > 1000 |  |  | COc1cc(NC(=O)/C=C/c2cccc(C)c2)ccc1-c1cnco1 |
|  | 410 | > 1000 |  |  | COc1cc(NC(=O)/C=C/c2c[nH]c3ccccc23)ccc1-c1cnco1 |
|  | 330 | > 1000 |  |  | COc1cc(NC(=O)c2ccc3c(c2)OCO3)ccc1-c1cnco1 |
|  | 130 | > 1000 |  |  | COc1cc(NC(=O)c2ccc(C(C)(C)C)o2)ccc1-c1cnco1 |
|  | 740 | > 1000 |  |  | COc1cc(NC(=O)/C=C/c2ccccc2F)ccc1-c1cnco1 |
|  | 110 | > 1000 | > 1000 |  | COc1cc(NC(=O)c2cc3ccccc3[nH]2)ccc1-c1cnco1 |
|  | 2500 | > 1000 |  |  | COc1cc(NC(=O)c2ccco2)ccc1-c1cnco1 |
|  | 75 | > 1000 |  |  | COc1cc(NC(=O)/C=C/c2c(C)cc(F)cc2C)ccc1-c1cnco1 |
|  | 630 | > 1000 |  |  | COc1cc(NC(=O)/C=C/c2ccc3ccccc3n2)ccc1-c1cnco1 |
|  |  | > 1000 |  | 630 | COc1cc(NC(=O)c2ccccc2)ccc1-c1cnco1 |
|  | 73 | > 1000 |  |  | COc1cc(NC(=O)/C=C/c2ccccc2)ccc1-c1cnco1 |
|  | 170 | > 1000 |  |  | COc1cc(NC(=O)c2cc3ccccc3s2)ccc1-c1cnco1 |
|  | 66 | > 1000 |  |  | COc1cc(NC(=O)/C=C/c2cccs2)ccc1-c1cnco1 |
|  | 110 | > 1000 |  |  | COc1ccccc1/C=C/C(=O)Nc1ccc(-c2cnco2)c(OC)c1 |
|  | 210 | > 1000 |  |  | COc1cc(NC(=O)/C=C/c2cccnc2)ccc1-c1cnco1 |
|  | > 1000 | > 1000 |  |  | COc1cc(NC(=O)c2occc2C)ccc1-c1cnco1 |

The remaining lines, values behind:

| Structure (SMILES) | IC50 [1] [nM] | IC50 [2] [nM] | IC50 [3] [nM] | IC50 [4] [nM] | IC50 [5] [nM] |
| --- | --- | --- | --- | --- | --- |
| COc1cc(NC(=O)/C=C/c2ccncc2)ccc1-c1cnco1 | 8700 | 57 |  |  |  |
| COc1cc(NC(=O)c2cc3ccccn3c2)ccc1-c1cnco1 |  | 140 | > 1000 |  |  |
| COc1cc(NC(=O)c2cc3ccccc3n2C)ccc1-c1cnco1 | 7700 | 130 |  |  |  |
| COc1cc(NC(=O)c2ccc(-c3ccccn3)s2)ccc1-c1cnco1 |  | 870 | > 1000 |  |  |
| COc1cc(NC(=O)Nc2cccc(C)c2)ccc1-c1cnco1 |  |  | > 1000 |  |  |
| COc1cc(NC(=O)/C=C/c2ccco2)ccc1-c1cnco1 | 6600 | 28 |  |  |  |
| COc1cc(NC(=O)Cc2ccccc2)ccc1-c1cnco1 |  | 970 | > 1000 |  |  |
| COc1cc(NC(=O)c2[nH]nc3ccccc23)ccc1-c1cnco1 |  | > 1000 | > 1000 |  |  |
| COc1cc(NC(=O)/C=C/c2ccccc2Cl)ccc1-c1cnco1 |  | 60 | > 1000 |  |  |
| COc1cc(NC(=O)c2cc3ccccc3o2)ccc1-c1cnco1 |  | 210 | > 1000 |  |  |
| COc1cc(NC(=O)/C=C/c2ccccc2C)ccc1-c1cnco1 |  | 35 | > 1000 |  |  |
| COc1ccccc1/C=C\C(=O)Nc1ccc(-c2cnco2)c(OC)c1 |  | 960 | > 1000 |  |  |
| COc1cc(NC(=O)c2cc(C)c(C)o2)ccc1-c1cnco1 |  | 540 | > 1000 |  |  |
| COc1cc(NC(=O)/C=C/c2ccc(Cl)cc2)ccc1-c1cnco1 |  | 230 | > 1000 |  |  |
| COc1cc(NC(=O)c2cccn2C)ccc1-c1cnco1 |  | 890 | > 1000 |  |  |
| COc1cc(NC(=O)/C=C/c2cccc(Cl)c2)ccc1-c1cnco1 |  | 300 | > 1000 |  |  |
| COc1cc(NC(=O)c2c[nH]c3ccccc23)ccc1-c1cnco1 |  | > 3000 | > 1000 |  |  |
| COc1cc(NC(=O)/C=C/c2ccc(F)cc2)ccc1-c1cnco1 |  | 120 | > 1000 |  |  |
| COc1cc(NC(=O)c2ccc(C)c(C)c2)ccc1-c1cnco1 |  | 260 | > 1000 |  |  |
